ChEMBL document CHEMBL1140196, “Synthesis and biological activities of some new fluorinated coumarins and 1-aza coumarins” (Eur J Med Chem, 2008)
Calls of active or inactive are those of the source.

Tests used:
[1] = system: Escherichia coli; assay: Antibacterial activity against Escherichia coli at 100 ug/mL after 48 hrs by cup-plate method; assay type: functional
[2] = system: Escherichia coli; assay: Antibacterial activity against Escherichia coli at 50 ug/mL after 48 hrs by cup-plate method; assay type: functional
[3] = system: Escherichia coli; assay: Antibacterial activity against Escherichia coli at 25 ug/mL after 48 hrs by cup-plate method; assay type: functional; details: for zone of inhibition at 25 µg/mL: read-out: IZ
[4] = system: Bacillus; assay: Antibacterial activity against […] at 100 ug/mL after 48 hrs by cup-plate method; assay type: functional
[5] = system: Bacillus; assay: Antibacterial activity against […] at 50 ug/mL after 48 hrs by cup-plate method; assay type: functional
[6] = system: Bacillus; assay: Antibacterial activity against […] at 25 ug/mL after 48 hrs by cup-plate method; assay type: functional; details: for zone of inhibition at 25 µg/mL: read-out: IZ
[7] = system: Aspergillus niger; assay: Antifungal activity against Aspergillus niger at 100 ug/mL after 48 hrs by cup-plate method; assay type: functional
[8] = system: Aspergillus niger; assay: Antifungal activity against Aspergillus niger at 50 ug/mL after 48 hrs by cup-plate method; assay type: functional
[9] = system: Aspergillus niger; assay: Antifungal activity against Aspergillus niger at 25 ug/mL after 48 hrs by cup-plate method; assay type: functional; details: for zone of inhibition at 25 µg/mL: read-out: IZ
[10] = system: Macrophomina phaseolina; assay: Antifungal activity against Rhizoctonia bataticola at 100 ug/mL after 48 hrs by cup-plate method; assay type: functional
[11] = system: Macrophomina phaseolina; assay: Antifungal activity against Rhizoctonia bataticola at 50 ug/mL after 48 hrs by cup-plate method; assay type: functional; details: for zone of inhibition at 50 µg/mL: read-out: IZ
[12] = system: Macrophomina phaseolina; assay: Antifungal activity against Rhizoctonia bataticola at 25 ug/mL after 48 hrs by cup-plate method; assay type: functional
[13] = Acute toxicity in ip dosed albino mouse after 24 hrs; assay type: organism-based; details: in vivo
How it was run: (§1)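 Groups of six albino mice (20–25 g), fasted overnight, dosed once orally or intraperitoneally at 100 to 1000 mg kg^-1 body weight. Observed for 24 h for mortality and signs of acute toxicity (altered motor activity, tremors, convulsion, sedation, lacrimation). LD50 cut-off set at the highest dose tested, 1000 mg kg^-1.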

[14] = Acute toxicity in po dosed albino mouse after 24 hrs; assay type: organism-based; details: in vivo; how it was run: as §1
[15] = system: Rattus norvegicus; assay: Gastrointestinal toxicity in Wistar rat assessed as ulcerogenic effect at 400 mg/kg, po administered twice at 2 hrs interval after 4 hrs; assay type: organism-based; design: dose 400 mg/kg, route oral; details: in vivo
How it was run: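 Male Wistar rats fasted 36 h, then given 400 mg/kg orally twice, 2 h apart. Animals killed 4 h later and the stomach examined for lesions; ulcer index recorded.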

[16] = system: Mus musculus; assay: Analgesic activity in albino mouse assessed as inhibition of acetic acid-induced writhing at 10 mg/kg, po; assay type: functional
How it was run: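 Acetic acid writhing test: 0.6% acetic acid at 0.1 ml/10 g given intraperitoneally to albino mice of both sexes (18–22 g). Compounds given orally at 10 mg/kg as a suspension in 5% carboxymethyl cellulose. Indomethacin 10 mg/kg was the reference under the same conditions.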

[17] = system: Rattus norvegicus; assay: Antiinflammatory activity in Wistar rat assessed as inhibition of formalin-induced paw oedema volume at 100 mg/kg, po administered 30 mins before formalin challenge after 1 hr relative to control; assay type: functional
How it was run: (§2)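 Oral dosing at 100 mg/kg as a 2% CMC suspension, 30 min before injecting 3.5% formalin into the paw. Groups of six Wistar rats of either sex. Paw volume read by mercury-displacement plethysmograph at 0 h (right after formalin) and at 1, 2, 3, 4 and 5 h. Percent inhibition versus plain 2% CMC controls; SEM reported.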

[18] = system: Rattus norvegicus; assay: Antiinflammatory activity in Wistar rat assessed as inhibition of formalin-induced paw oedema volume at 100 mg/kg, po administered 30 mins before formalin challenge after 2 hrs relative to control; assay type: functional; how it was run: as §2
[19] = system: Rattus norvegicus; assay: Antiinflammatory activity in Wistar rat assessed as inhibition of formalin-induced paw oedema volume at 100 mg/kg, po administered 30 mins before formalin challenge after 3 hrs relative to control; assay type: functional; how it was run: as §2
[20] = system: Rattus norvegicus; assay: Antiinflammatory activity in Wistar rat assessed as inhibition of formalin-induced paw oedema volume at 100 mg/kg, po administered 30 mins before formalin challenge after 4 hrs relative to control; assay type: functional; how it was run: as §2
[21] = system: Rattus norvegicus; assay: Antiinflammatory activity in Wistar rat assessed as inhibition of formalin-induced paw oedema volume at 100 mg/kg, po administered 30 mins before formalin challenge after 5 hrs relative to control; assay type: functional; how it was run: as §2

Row | SMILES | inhibition at 100 µg/mL [1] | inhibition at 50 µg/mL [2] | inhibition at 25 µg/mL [3] | zone of inhibition at 25 µg/mL [3] | inhibition at 100 µg/mL [4] | inhibition at 50 µg/mL [5] | inhibition at 25 µg/mL [6] | zone of inhibition at 25 µg/mL [6] | inhibition at 100 µg/mL [7] | inhibition at 50 µg/mL [8] | Activity [9] | inhibition at 100 µg/mL [10] | inhibition at 50 µg/mL [11] | zone of inhibition at 50 µg/mL [11] | Activity [12] | Activity [3] | Activity [6] | further results
1 | Cc1ccc2c(CNc3ccc(Cl)cc3)cc(=O)oc2c1 | 62% | 36% | 17% | 44 mm | 60% | 34% | 17% | 44 mm | 52% | 21% | inactive | 54% | 32% | 84 mm | inactive |  |  | 
2 | Cc1cccc2c(COc3ccc(F)cc3)cc(=O)[nH]c12 | 57% | 33% |  |  | 62% | 31% |  |  | 60% | 36% |  | 58% | 36% | 90 mm |  | inactive | inactive | inhibition at 25 µg/mL [9]: 22%; zone of inhibition at 25 µg/mL [9]: 52 mm; inhibition at 25 µg/mL [12]: 21%
3 | O=c1cc(COc2ccc(Cl)cc2)c2ccc(Cl)cc2[nH]1 | 48% | 27% |  |  | 56% | 25% |  |  | 50% | 21% | inactive | 51% | 35% | 78 mm | inactive | inactive | inactive | 
4 | O=c1cc(CNc2ccc(F)cc2)c2cc(Cl)ccc2o1 | 95% | 64% | 51% | 92 mm | 99% | 83% | 64% |  | 90% | 73% |  | 91% | 76% |  |  |  |  | inhibition at 25 µg/mL [9]: 64%; inhibition at 25 µg/mL [12]: 68%
5 | Cc1ccc2oc(=O)cc(COc3ccc(F)cc3)c2c1 |  |  |  |  |  |  |  |  |  |  |  |  |  |  |  |  |  | LD50 at 24 h [13]: > 700 mg/kg; LD50 at 24 h [14]: > 1000 mg/kg; UI [15]: 57.29; inhibition in vivo at 10 mg/kg [16]: 72.7%; inhibition in vivo at 100 mg/kg [17]: 40%; inhibition in vivo at 100 mg/kg [18]: 36%; inhibition in vivo at 100 mg/kg [19]: 48%; inhibition in vivo at 100 mg/kg [20]: 64%; inhibition in vivo at 100 mg/kg [21]: 76%
6 | Cc1ccc2c(COc3ccc(Cl)cc3)cc(=O)oc2c1 | 65% | 35% | 14% | 40 mm | 62% | 33% | 14% | 40 mm | 50% | 22% | inactive | 54% | 27% | 75 mm | inactive |  |  | 
7 | CN(C)C=O [DIMETHYLFORMAMIDE] |  |  |  | 20 mm |  |  |  | 20 mm |  |  |  |  |  | 20 mm |  |  |  | zone of inhibition at 100 µg/mL ([1]; read-out: IZ): 20 mm; zone of inhibition at 100 µg/mL ([4]; read-out: IZ): 20 mm; zone of inhibition at 100 µg/mL ([7]; read-out: IZ): 20 mm; zone of inhibition at 25 µg/mL [9]: 20 mm; zone of inhibition at 100 µg/mL ([10]; read-out: IZ): 20 mm
8 | O=c1cc(COc2ccc(Cl)cc2)c2cc(Cl)ccc2[nH]1 | 50% | 30% |  |  | 60% | 31% |  |  | 53% | 25% | inactive | 55% | 33% | 84 mm | inactive | inactive | inactive | 
